The record followed here is ChEMBL document CHEMBL1154977, “Antiproliferative activity of novel benzo[b][1,6]naphthyridines in human solid tumor cell lines” (Bioorg Med Chem Lett, 2010).

The GI50 is the concentration at which growth is held to half of that of the control. The low end stands for greater sensitivity of the cells, the high end for lower sensitivity of the cells. By IC50 is commonly meant the concentration that gives 50% inhibition. Lower therefore signals inhibition by little substance.

One experiment concerns WiDr. Put plainly: Growth inhibition of human WiDr cells after 48 hrs by sulforhodamine B assay. Format: functional. In a few lines: (§1)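 Human solid tumor cells were exposed to drug for 48 h. Growth was measured by sulforhodamine B staining, and results were expressed as GI₅₀ (50% growth inhibition).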
In general terms: In SRB staining, fixed cells bind dye roughly in proportion to their protein.

For the next experiment, the system named is T47D. Put plainly: Growth inhibition of human T47D cells after 48 hrs by sulforhodamine B assay. The format is functional. The method, boiled down:
as §1

In another experiment the test system is Ishikawa. Put plainly: Growth inhibition of human Ishikawa cells after 48 hrs by sulforhodamine B assay. The format is functional. In a few lines: as §1
Another experiment relates to SW1573. Put plainly: Growth inhibition of human SW1573 cells after 48 hrs by sulforhodamine B assay. The format is functional. The note with it: SW1573, 48 h. The method, boiled down:
as §1

The next experiment relates to HeLa. Put plainly: Growth inhibition of human HeLa cells after 48 hrs by sulforhodamine B assay. The format is functional. In a few lines:
as §1

The subject of the next experiment is Candida albicans. Put plainly: Antifungal activity against Candida albicans ATCC 90028 after 48 hrs by broth microdilution method. The conditions noted are these: ATCC 90028, 48 h. The format is functional, organism-based. In a few lines:
(§2)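 Candida strains were grown on nutrient agar at 35–37 °C for 24 h and suspended in normal saline at 1.0–5.0 × 10³ cfu mL⁻¹, matched to a 0.5 McFarland standard. Broth microdilution was run in RPMI 1640 buffered with MOPS, with growth and sterility controls. Plates were incubated at 35–37 °C in a moist dark chamber, shaken, and read for optical density at 490 nm after 48 h.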
On the technique in general: In broth dilution the organism is exposed to a series of concentrations in liquid medium.

The subject of a further experiment is Nakaseomyces nivariensis. Put plainly: Antifungal activity against Candida nivariensis 5937-63 after 48 hrs by broth microdilution method. The note with it: 5937-63, 48 h. Format: functional, organism-based. In a few lines: as §2
Experiment [1] deals with Staphylococcus aureus. Put plainly: Antibacterial activity against Staphylococcus aureus ATCC 29213 after 24 hrs by broth microdilution method. The note with it: ATCC 29213, 24 h. The format is functional, organism-based. In a few lines: (§3)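 Bacteria grown on nutrient agar at 35–37 °C for 24 h, then suspended in normal saline to approximately 5.0 × 10⁵ cfu mL⁻¹, matched to 0.5 McFarland. Broth microdilution in Mueller Hinton broth with growth and sterility controls. Incubated at 35–37 °C in a moist dark chamber, shaken, and optical density read at 630 nm after 24 h.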

Experiment [2] relates to Staphylococcus aureus. Put plainly: Antibacterial activity against Staphylococcus aureus NRS 107 after 24 hrs by broth microdilution method. Format: functional, organism-based. The conditions noted are these: NRS 107, 24 h. In a few lines:
as §3

A further experiment deals with Pichia kudriavzevii. Put plainly: Antifungal activity against Candida krusei ATCC 6258 after 48 hrs by broth microdilution method. The format is functional, organism-based. The conditions noted are these: ATCC 6258, 48 h. The method, boiled down: as §2
The next experiment has as its system Candida parapsilosis. Put plainly: Antifungal activity against Candida parapsilosis ATCC 22019 after 48 hrs by broth microdilution method. Format: functional, organism-based. The conditions noted are these: Lodderomyces parapsilosis, ATCC 22019, 48 h. The method, boiled down:
as §2

Experiment [3] has as its system Staphylococcus aureus. Put plainly: Antibacterial activity against Staphylococcus aureus ATCC 25923 after 24 hrs by broth microdilution method. The format is functional, organism-based. The conditions noted are these: ATCC 25923, 24 h. The method, boiled down: as §3
In experiment [4] the test system is Escherichia coli. Put plainly: Antibacterial activity against Escherichia coli ATCC 25922 after 24 hrs by broth microdilution method. The format is functional, organism-based. The note with it: ATCC 25922, 24 h. In a few lines:
(§4)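 Bacteria were grown on nutrient agar at 35–37 °C for 24 h and suspended in normal saline at about 5.0 × 10⁵ cfu mL⁻¹, matched to a 0.5 McFarland standard. Broth microdilution was run in Mueller Hinton broth with growth and sterility controls. Plates were incubated at 35–37 °C in a moist dark chamber, shaken, and read for optical density at 630 nm after 24 h.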

The subject of another experiment is Enterococcus faecalis. Put plainly: Antibacterial activity against Enterococcus faecalis ATCC 29212 after 24 hrs by broth microdilution method. Format: functional, organism-based. The conditions noted are these: ATCC 29212, 24 h. The method, boiled down:
as §4

A further experiment deals with Pseudomonas aeruginosa. Put plainly: Antibacterial activity against Pseudomonas aeruginosa ATCC 27853 after 24 hrs by broth microdilution method. The format is functional, organism-based. The conditions noted are these: ATCC 27853, 24 h. In a few lines: as §4
A further experiment has as its system Klebsiella pneumoniae. Put plainly: Antibacterial activity against Klebsiella pneumoniae ATCC 700603 after 24 hrs by broth microdilution method. Format: functional, organism-based. The conditions noted are these: ATCC 700603, 24 h. The method, boiled down:
as §4

In experiment [5] the test system is Staphylococcus aureus. Put plainly: Antibacterial activity against epidemic methicillin-resistant Staphylococcus aureus 16 after 24 hrs by broth microdilution method. Format: functional, organism-based. The note with it: Staphylococcus aureus, 16, 24 h. In a few lines:
as §3

For experiment [6], the system named is Escherichia coli. Put plainly: Antibacterial activity against Escherichia coli ATCC 35218 after 24 hrs by broth microdilution method. Format: functional, organism-based. The conditions noted are these: ATCC 35218, 24 h. In a few lines: as §4
The test system of another experiment is Klebsiella oxytoca. Put plainly: Antibacterial activity against Klebsiella oxytoca ATCC 700324 after 24 hrs by broth microdilution method. Format: functional, organism-based. The conditions noted are these: ATCC 700324, 24 h.
The next experiment relates to Nakaseomyces glabratus. Put plainly: Antifungal activity against Candida glabrata ATCC 90030 after 48 hrs by broth microdilution method. The format is functional, organism-based. The note with it: ATCC 90030, 48 h. In a few lines:
as §2

Some results are limits rather than exact numbers.

For `ClC(Cl)(Cl)C1c2cc3ccccc3nc2C=C(c2ccccc2)N1Cc1ccccc1` (stereo not given), the GI50 in the experiment on WiDr came to 46 µM; in the experiment with T47D, 71 µM; with Ishikawa, 15 µM; in the experiment on SW1573 it was 5.1 µM; in the experiment with HeLa, 27 µM.

As to `CCCCN1C(c2ccccc2)=Cc2nc3ccccc3cc2C1C(Cl)(Cl)Cl` (stereo not given), the GI50 with WiDr was found to be 16 µM; in the experiment on T47D it was 15 µM; in the experiment with Ishikawa it was 3.1 µM; in the experiment on SW1573, 6.5 µM; with HeLa, 6.1 µM.

For `COC1OC(c2ccccc2)=Cc2nc3ccccc3cc21` (stereo not given), the IC50 in the experiment on Candida albicans was above 100 µM; in the experiment with Nakaseomyces nivariensis, above 100 µM; with Staphylococcus aureus [1], 29 µM; in the experiment with Staphylococcus aureus [2], above 100 µM; in the experiment on Pichia kudriavzevii it was above 100 µM; with Candida parapsilosis, above 100 µM. Besides, the IC50 in the experiment with Staphylococcus aureus [3], with Escherichia coli [4], in the experiment on Enterococcus faecalis, with Pseudomonas aeruginosa, in the experiment on Klebsiella pneumoniae and in the experiment with Staphylococcus aureus [5] was above 100 µM in each case. For the same molecule, the IC50 in the experiment on Escherichia coli [6], in the experiment with Klebsiella oxytoca and with Nakaseomyces glabratus was above 100 µM each time. Also, the GI50 with WiDr, in the experiment on T47D, in the experiment with Ishikawa, in the experiment with SW1573 and with HeLa was above 100 µM throughout.

`ClC(Cl)(Cl)C1c2cc3ccccc3nc2C=C(c2ccccc2)N1CCc1ccccc1` (stereo not given): the GI50 with WiDr was 57 µM; in the experiment with T47D, 60 µM; in the experiment with Ishikawa, 25 µM; in the experiment on SW1573, 5.5 µM; in the experiment with HeLa, 38 µM.

In the case of `C=CCN1C(c2ccccc2)=Cc2nc3ccccc3cc2C1C(Cl)(Cl)Cl` (stereo not given), the GI50 was 42 µM in the experiment with WiDr; 48 µM in the experiment on T47D; 31 µM in the experiment on Ishikawa; 46 µM with SW1573; 32 µM in the experiment with HeLa.

As for `CCOc1ccc(CCN2C(c3ccccc3)=Cc3nc4ccccc4cc3C2C(Cl)(Cl)Cl)cc1OCC` (stereo not given), the GI50 in the experiment on WiDr was determined as 37 µM; with T47D it was 54 µM; with Ishikawa, 4.1 µM; in the experiment with SW1573, 4.3 µM; with HeLa, 5.6 µM.

With `CCOC1OC(c2ccccc2)=Cc2nc3ccccc3cc21` (stereo not given), the IC50 with Candida albicans came out at 20 µM; in the experiment on Nakaseomyces nivariensis, 16 µM; with Staphylococcus aureus [1], 23 µM; in the experiment on Staphylococcus aureus [2] it was 24 µM; in the experiment on Pichia kudriavzevii it was 4.5 µM; with Candida parapsilosis it was 20 µM. Also, the IC50 amounted to 20 µM in the experiment on Staphylococcus aureus [3]; 20 µM in the experiment with Escherichia coli [4]; 25 µM with Enterococcus faecalis; 22 µM with Pseudomonas aeruginosa; 56 µM in the experiment with Klebsiella pneumoniae; 17 µM in the experiment with Staphylococcus aureus [5]. Further, the IC50 stood at 27 µM in the experiment on Escherichia coli [6], 63 µM in the experiment on Klebsiella oxytoca and 18 µM in the experiment on Nakaseomyces glabratus. The GI50 in the experiment on WiDr, in the experiment on T47D, in the experiment on Ishikawa, in the experiment with SW1573 and in the experiment on HeLa was above 100 µM each time.

On to `ClC(Cl)(Cl)C1c2cc3ccccc3nc2C=C(c2ccccc2)N1CCN1CCOCC1` (stereo not given), for which the GI50 in the experiment on WiDr was determined as 20 µM; with T47D, 26 µM; with Ishikawa, 17 µM; in the experiment with SW1573, 31 µM; in the experiment with HeLa, 6.5 µM.
